Data taken from ChEMBL document CHEMBL1140109, “Discovery of inhibitors of Escherichia coli methionine aminopeptidase with the Fe(II)-form selectivity and antibacterial activity” (J Med Chem, 2008).
≈ marks a conversion by molar mass, not a printed value. Calls of active or inactive are those of the source. The calls are words filed in the database; no cut-off is given here.

Experiments:
Escherichia coli [1] = assay: Antibacterial activity against Escherichia coli D22; type: functional, organism-based
Outline: (§1)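 Exponential-phase culture at 0.5 McFarland diluted 1000-fold in Mueller Hinton medium with 100 mM Tris pH 7.5, mixed with inhibitor at increasing concentrations plus resazurin (110 µM final). Fluorescence (ex 530/em 590) read every 5 min for 10 h at 37°C.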

Priestia megaterium = assay: Antibacterial activity against Bacillus megaterium; type: functional, organism-based; outline: as §1
[2] = Inhibition of Escherichia coli BL21(DE3) methionine aminopeptidase in presence of Co(II) metal ions
Outline: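 Recombinant E. coli MetAP apoenzyme purified from BL21(DE3) cells, used at 500 nM and activated with 10 μM CoCl2. Buffer was 50 mM MOPS pH 7.0 with 200 μM Met-AMC substrate, at room temperature. AMC release was read by fluorescence (ex 360/em 460 nm) across serially diluted inhibitor. IC50 came from non-linear fitting of percent inhibition.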

[3] = Inhibition of Escherichia coli BL21(DE3) methionine aminopeptidase in presence of Mn(II) metal ions
Outline: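 E. coli MetAP apoenzyme, recombinant from BL21(DE3), at 500 nM and metallated with 20 μM MnCl2. Contained 50 mM MOPS pH 7.0 and 200 μM Met-AMC, at room temperature. IC50 was derived by non-linear fit of percent inhibition versus concentration.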

Escherichia coli [4] = assay: Antibacterial activity against Escherichia coli AS19; type: functional, organism-based
Outline: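 AS19 culture at 0.5 McFarland, exponential phase, diluted 1000-fold in Mueller Hinton medium containing 100 mM Tris pH 7.5, exposed to increasing inhibitor concentrations […]. Growth followed by absorbance at 600 nm every 5 min for 10 h at 37°C.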

[5] = Inhibition of Escherichia coli BL21(DE3) methionine aminopeptidase in presence of Fe(II) metal ions
Outline: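 Purified BL21(DE3)-expressed E. coli MetAP apoenzyme at 500 nM, activated with 50 μM FeCl2 plus 100 μM ascorbic acid. Buffer was 50 mM MOPS pH 7.0 with 200 μM Met-AMC, at room temperature. Hydrolysis was followed by fluorescence (ex 360/em 460 nm) at serially diluted inhibitor concentrations. IC50 was obtained by non-linear curve fit of percent inhibition.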

Bacillus subtilis = assay: Antibacterial activity against Bacillus subtilis; type: functional, organism-based; outline: as §1
[6] = test system: Escherichia coli BL21(DE3); assay: Inhibition of Escherichia coli BL21(DE3) methionine aminopeptidase up to 100 uM in presence of Mn(II) metal ions
Outline: (§2)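 Purified apoenzyme (500 nM) in 50 mM MOPS pH 7.0 with 200 µM Met-AMC, activated by 50 µM FeCl2 plus 100 µM ascorbic acid (Fe), 10 µM CoCl2 (Co) or 20 µM MnCl2 (Mn), with serially diluted inhibitor. AMC release read by fluorescence (ex 360/em 460) at room temperature. IC50 from non-linear fit of percent inhibition versus concentration.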

[7] = test system: Escherichia coli BL21(DE3); assay: Inhibition of Escherichia coli BL21(DE3) methionine aminopeptidase up to 100 uM in presence of Co(II) metal ions; outline: as §2
[8] = test system: Escherichia coli BL21(DE3); assay: Inhibition of Escherichia coli BL21(DE3) methionine aminopeptidase up to 100 uM in presence of Fe(II) metal ions; outline: as §2
Escherichia coli [9] = assay: Antibacterial activity against Escherichia coli ATCC 25922; type: functional, organism-based
Outline: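 Wild-type strain grown to exponential phase (0.5 McFarland), diluted 1000-fold in Tris-free Mueller Hinton medium, incubated with increasing inhibitor concentrations and 110 µM resazurin. Fluorescence (ex 530/em 590) monitored 10 h at 37°C at 5-min intervals.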

Structure (SMILES)	IC50 (Escherichia coli [1])	MIC (Escherichia coli [1])	IC50 (Priestia megaterium)	MIC (Priestia megaterium)	IC50 [2]	IC50 [3]	IC50 (Escherichia coli [4])	MIC (Escherichia coli [4])	IC50 [5]	IC50 (Bacillus subtilis)	MIC (Bacillus subtilis)	Activity [6]	Activity [7]	Activity [8]	IC50 (Escherichia coli [9])
Cc1cc(-c2ccc(O)c(O)c2)c(C)s1	3.7 µM	4 µg/mL (≈ 18.2 µM)	16 µM	5 µg/mL (≈ 22.7 µM)	> 100 µM	> 100 µM	18.5 µM	9 µg/mL (≈ 40.9 µM)	7.4 µM	16.5 µM	5 µg/mL (≈ 22.7 µM)				
Cc1nc(-c2cccc(O)c2)cs1							158 µM					inactive	inactive	inactive	
Oc1ccc(-c2sccc2CCBr)cc1O	86 µM	51 µg/mL (≈ 170 µM)	21.1 µM	14 µg/mL (≈ 46.8 µM)	14 µM	22.4 µM	11.3 µM	5 µg/mL (≈ 16.7 µM)	7.3 µM	25.2 µM	10 µg/mL (≈ 33.4 µM)				
N#Cc1ccc(-c2ccc(O)c(O)c2)s1	44.2 µM	15 µg/mL (≈ 69 µM)	15.3 µM	9 µg/mL (≈ 41.4 µM)	36.3 µM	30.4 µM	20.1 µM	11 µg/mL (≈ 50.6 µM)	14.8 µM	14.6 µM	13 µg/mL (≈ 59.8 µM)				
Oc1ccc(-c2ccsc2)cc1O	2 µM	2 µg/mL (≈ 10.4 µM)	19.2 µM	10 µg/mL (≈ 52 µM)	40.4 µM	27.5 µM	29.9 µM	15 µg/mL (≈ 78 µM)	3.8 µM	15.7 µM	9 µg/mL (≈ 46.8 µM)				
Cc1nc(C(=O)NC(C)C)c(-c2ccc(O)c(O)c2)s1	93.8 µM	73 µg/mL (≈ 250 µM)	175 µM	122 µg/mL (≈ 417 µM)	> 100 µM	> 100 µM	116 µM	121 µg/mL (≈ 414 µM)	15.4 µM	186 µM	125 µg/mL (≈ 428 µM)				
Cc1ccsc1-c1ccc(O)c(O)c1	9 µM	3 µg/mL (≈ 14.5 µM)	15.3 µM	13 µg/mL (≈ 63 µM)	42.7 µM	23 µM	15.2 µM	7 µg/mL (≈ 33.9 µM)	8 µM	22.1 µM	8 µg/mL (≈ 38.8 µM)				179 µM
O=C(NC1CC1)c1ccsc1-c1ccc(O)c(O)c1	254 µM	151 µg/mL (≈ 548 µM)	54 µM	79 µg/mL (≈ 287 µM)	> 100 µM	> 100 µM	116 µM	113 µg/mL (≈ 410 µM)	7.8 µM	109 µM	56 µg/mL (≈ 203 µM)				
COc1ccc(-c2csc(C)n2)cc1OC							206 µM					inactive	inactive	inactive	
Oc1ccc(-c2ccc(Cl)s2)cc1O	7.5 µM	3 µg/mL (≈ 13.2 µM)	6.3 µM	2 µg/mL (≈ 8.82 µM)	> 100 µM	44.8 µM	15.5 µM	7 µg/mL (≈ 30.9 µM)	12.8 µM	7.1 µM	2 µg/mL (≈ 8.82 µM)				
Cc1nc(-c2ccc(N)c(N)c2)cs1							117 µM					inactive	inactive	inactive	
Oc1ccc(-c2cccs2)cc1O	4 µM	3 µg/mL (≈ 15.6 µM)	21.2 µM	9 µg/mL (≈ 46.8 µM)	23.7 µM	15.7 µM	32.8 µM		5.1 µM	16.1 µM	7 µg/mL (≈ 36.4 µM)				
Oc1ccc(-c2nccs2)cc1O	98.7 µM	66 µg/mL (≈ 342 µM)	224 µM	112 µg/mL (≈ 580 µM)	> 100 µM	> 100 µM	235 µM	198 µg/mL (≈ 1020 µM)	16.6 µM	397 µM	193 µg/mL (≈ 999 µM)				
